Assay results as given in the array DNA melting data of Ke et al. (doi:10.1101/2024.01.08.574731).

What was measured:
[1] = folding enthalpy; higher = less favourable; fluorescence melt of hairpins on a sequencing array, two-state fit; conditions: sodium 0.088 M
Summary of the method: (§1)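 To match UV melts, fitted temperatures were raised by 9.35 °C. These fits were bootstrapped two-state models that gave melting temperature and folding enthalpy, combined by inverse variance over four replicates. The input was normalised Cy3 fluorescence of library hairpins with annealed Cy3 and quencher oligos on a sequenced MiSeq flow cell, imaged in 50 mM Na-HEPES pH 8.0, 25 mM NaCl in 2.5 °C steps up to 60 °C.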

[2] = melting temperature; fluorescence melt of hairpins on a sequencing array, two-state fit, raised by 9.35 °C to match UV melts; conditions: sodium 0.088 M
Summary of the method: as §1

Row | Sequence | folding enthalpy [1] | Tm [2]
1 | GCATGCGAAAGCAGGTGC ((((((....)))..))) | -97.2 kJ/mol | 51.1 °C
2 | GCATGCGAAAGCAGTGC ((((((....))).))) | -113 kJ/mol | 54.6 °C
3 | GCATGCGGAAACGCATAC (.(((((....))))).) | -40.9 kJ/mol | 44 °C
4 | GCATGCTCGAAAGAGTGC (((..(((....)))))) | -66.2 kJ/mol | 34.3 °C
5 | GCATGGACGAAAGTCTGC (((..(((....)))))) | -80.1 kJ/mol | 43 °C
6 | GCATGGCGAAAGCCCTGC (((.(((....))).))) | -189 kJ/mol | 53 °C
7 | GCATGGCGAAAGCGAAGC ((.(.((....)).).)) | -48.9 kJ/mol | 35.4 °C
8 | GCATGGCGAAAGCGTTGC (((..((....))..))) | -90 kJ/mol | 48 °C
9 | GCATGGCGAAAGCTAAGC ((.(.((....)).).)) | -52.8 kJ/mol | 38.4 °C
10 | GCATGGCGAAAGCTACGC ((.(.((....)).).)) | -68.7 kJ/mol | 35 °C
11 | GCATGGCGAAAGCTGTGC (((..((....))..))) | -132 kJ/mol | 59.9 °C
12 | GCATGGGGAAACCCACGC ((.((((....)))).)) | -99.7 kJ/mol | 46.7 °C
13 | GCATGGGGAAACCCGTGC (((.(((....))).))) | -199 kJ/mol | 58.7 °C
14 | GCATGTCGAAAGACCTGC (((.(((....))).))) | -156 kJ/mol | 50.6 °C
15 | GCATGTGGAAACACATGC (((((((....))))))) | -155 kJ/mol | 68.5 °C
16 | GCATGTGGAAACACGTGC (((.(((....))).))) | -190 kJ/mol | 55.6 °C
17 | GCATTAACGAAAGTTTGC (((..(((....)))))) | -66.8 kJ/mol | 33.6 °C
18 | GCATTACCGAAAGGTTGC (((..(((....)))))) | -84.3 kJ/mol | 40 °C
19 | GCATTAGGAAACTAGTGC (((.(((....))).))) | -120 kJ/mol | 40.9 °C
20 | GCATTCCCGAAAGGGTGC (((..(((....)))))) | -87.4 kJ/mol | 43.5 °C
21 | GCATTCGAAAGAAATGC ((((((....))).))) | -127 kJ/mol | 49 °C
22 | GCATTCGAAAGAAGGTGC ((((((....)))..))) | -92.8 kJ/mol | 36.7 °C
23 | GCATTCGAAAGAAGTGC ((((((....))).))) | -97.1 kJ/mol | 40.2 °C

Row | Sequence | folding enthalpy [1] | Tm [2]
24 | GCATTCGCGAAAGCGTGC (((..(((....)))))) | -49.5 kJ/mol | 41.8 °C
25 | GCATTGCGAAAGCAGTGC (((.(((....))).))) | -205 kJ/mol | 59.8 °C
26 | GCATTGCGAAAGCTAAGC ((.(.((....)).).)) | -61.9 kJ/mol | 43.7 °C
27 | GCATTGCGAAAGCTACGC ((.(.((....)).).)) | -58.4 kJ/mol | 39.1 °C
28 | GCATTGCGAAAGCTGTGC (((..((....))..))) | -92.8 kJ/mol | 56 °C
29 | GCATTGGCGAAAGCCTGC (((..(((....)))))) | -63.3 kJ/mol | 44.3 °C
30 | GCATTGGGAAACCAACGC ((.((((....)))).)) | -123 kJ/mol | 42.2 °C
31 | GCATTGGGAAACCAATAC (.(((((....))))).) | -77.2 kJ/mol | 32.9 °C
32 | GCATTGGGAAACCGATGC ((((.((....)).)))) | -211 kJ/mol | 53.3 °C
33 | GCATTGGGAAACTAGTGC (((.(.(....).).))) | -81.7 kJ/mol | 29.8 °C
34 | GCATTGTCGAAAGACTGC (((..(((....)))))) | -95.3 kJ/mol | 37.2 °C
35 | GCATTTACGAAAGTATGC (((..(((....)))))) | -92.9 kJ/mol | 38 °C
36 | GCATTTCGAAAGAATTGC (((.(((....))).))) | -141 kJ/mol | 47.1 °C
37 | GCATTTGGAAACAAATAC (.(((((....))))).) | -74.9 kJ/mol | 29.3 °C
38 | GCCAAACCGAAAGGTGGC (((..(((....)))))) | -134 kJ/mol | 55.4 °C
39 | GCCAAACGAAAGTTGGGC (((.(((....))).))) | -156 kJ/mol | 61.4 °C
40 | GCCAAAGAAATTTGGC ((((((....)))))) | -145 kJ/mol | 54 °C
41 | GCCAAAGGAAACCTTGGC (((((.(....).))))) | -121 kJ/mol | 48.1 °C
42 | GCCAACGAAAGTTACGGC ((((((....)))..))) | -109 kJ/mol | 41.3 °C
43 | GCCAACGAAAGTTAGGC ((((((....))).))) | -121 kJ/mol | 52.8 °C
44 | GCCAACGAAAGTTCTGGC ((((((....)))..))) | -104 kJ/mol | 38 °C
45 | GCCAACGAAAGTTGGGC ((((((....))).))) | -59.5 kJ/mol | 65.7 °C
46 | GCCAACGAAAGTTTTGGC ((((((....)))..))) | -96.9 kJ/mol | 44.6 °C

Row | Sequence | folding enthalpy [1] | Tm [2]
47 | GCCAACGGAAACACTGGC ((((..(....)..)))) | -58.4 kJ/mol | 29.1 °C
48 | GCCAACGGAAACATTGGC (((((.(....).))))) | -134 kJ/mol | 44.1 °C
49 | GCCAACTCGAAAGAGGGC (((..(((....)))))) | -84.5 kJ/mol | 47.3 °C
50 | GCCAAGGGAAACTTTGGC (((((.(....).))))) | -126 kJ/mol | 48.6 °C
51 | GCCAATACGAAAGTAGGC (((..(((....)))))) | -107 kJ/mol | 44.2 °C
52 | GCCAATCGAAAGATCGGC (((.(((....))).))) | -149 kJ/mol | 49.8 °C
53 | GCCAATCGAAAGATGGGC (((.(((....))).))) | -165 kJ/mol | 55.1 °C
54 | GCCAATGCGAAAGCAGGC (((..(((....)))))) | -90.8 kJ/mol | 53 °C
55 | GCCACATCGAAAGATGGC (((..(((....)))))) | -63.8 kJ/mol | 45.5 °C
56 | GCCACCGGAAACGATGGC ((((.((....)).)))) | -184 kJ/mol | 52.6 °C
57 | GCCACCTCGAAAGAGGGC (((..(((....)))))) | -40.1 kJ/mol | 44.5 °C
58 | GCCACGCGAAAGCATCGC ((.(.((....)).).)) | -31.3 kJ/mol | 24 °C
59 | GCCACGCGAAAGCCAGGC (((..((....))..))) | -94.9 kJ/mol | 50.2 °C
60 | GCCACGCGAAAGCCTAGC ((.(.((....)).).)) | -27.3 kJ/mol | 14.4 °C
61 | GCCACGCGAAAGCGAAGC ((..(((....)))..)) | -46.9 kJ/mol | 43.4 °C
62 | GCCACGCGAAAGCGTTGC ((.((((....)))).)) | -84.5 kJ/mol | 57.6 °C
63 | GCCACGGCGAAAGCCGGC (((..(((....)))))) | -32.8 kJ/mol | 49.1 °C
64 | GCCACGGGAAACCACGGC (((..((....))..))) | -144 kJ/mol | 46.5 °C
65 | GCCACGGGAAACCATGGC ((((.((....)).)))) | -200 kJ/mol | 48.6 °C
66 | GCCACGGGAAACCGCAGC ((..(((....)))..)) | -72.9 kJ/mol | 34.1 °C
67 | GCCACTGGAAACAGCAGC ((..(((....)))..)) | -49.2 kJ/mol | 25.5 °C
68 | GCCACTGGAAACAGCGGC (((.(((....))).))) | -178 kJ/mol | 52.9 °C
